Experimental data taken from ChEMBL document CHEMBL1157456, “Unsymmetric aryl-alkyl disulfide growth inhibitors of methicillin-resistant Staphylococcus aureus and Bacillus anthracis” (Bioorg Med Chem, 2008).
≈ marks a conversion by molar mass, not a printed value. Calls of active or inactive are those of the source. The calls are words filed in the database; no cut-off is given here.

Key:
Staphylococcus aureus [1] = experiment: Antibacterial activity against Staphylococcus aureus ATCC 25923 after 24 hrs by serial dilution method; type: functional; conditions: for MIC: ATCC 25923, 24 h
Staphylococcus aureus [2] = experiment: Antibacterial activity against methicillin-resistant Staphylococcus aureus ATCC 43300 after 24 hrs by serial dilution method; type: functional; conditions: ATCC 43300, 24 h
Escherichia coli [3] = experiment: Antibacterial activity against Escherichia coli K12 ATCC 23590 after 24 hrs by serial dilution method; type: functional; conditions: K12, 24 h
Staphylococcus aureus [4] = experiment: Antibacterial activity against Staphylococcus aureus ATCC 25923 assessed as inhibition zone diameter at 20 ug after 24 hrs by Kirby-Bauer test; type: functional; conditions: ATCC 25923, 24 h, read-out: IZ
How it was run: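 Kirby-Bauer on TSA: a 0.5 McFarland saline suspension was spread as a lawn. 6 mm wells were bored and given 20 µL of 1 mg/mL compound in DMSO (20 ug). Plates ran 24 h at 37 °C. Inhibition zone diameter was averaged over 3 trials.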

Bacillus anthracis [5] = experiment: Antibacterial activity against Bacillus anthracis after 24 hrs by serial dilution method; type: functional
Escherichia coli [6] = experiment: Inhibition of purified Escherichia coli FabH at 5 uM by trichloroacetic acid precipitation assay relative to control
How it was run: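 ecFabH (100 nM monomer) was preincubated 15 min at room temperature with 5 µM disulfide in 50 mM sodium phosphate pH 7.4. Radiolabeled 3-ketoacyl-ACP was formed from [1-14C]acetyl-CoA (40 µM) and malonyl-ACP (10 µM), the latter from a coupled S. glaucescens FabD/ACP system. Product was collected by TCA precipitation. Activity was expressed as % decrease versus a no-compound control, in duplicate.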

[7] = Inhibition of Escherichia coli FabH
[8] = molecular target: T1, Mycobacterial beta-ketoacyl-[acyl-carrier-protein] synthase III (Mycobacterium tuberculosis) (UniProt P9WNG3); experiment: Inhibition of Mycobacterium tuberculosis FabH
T1 sequence (whole entry): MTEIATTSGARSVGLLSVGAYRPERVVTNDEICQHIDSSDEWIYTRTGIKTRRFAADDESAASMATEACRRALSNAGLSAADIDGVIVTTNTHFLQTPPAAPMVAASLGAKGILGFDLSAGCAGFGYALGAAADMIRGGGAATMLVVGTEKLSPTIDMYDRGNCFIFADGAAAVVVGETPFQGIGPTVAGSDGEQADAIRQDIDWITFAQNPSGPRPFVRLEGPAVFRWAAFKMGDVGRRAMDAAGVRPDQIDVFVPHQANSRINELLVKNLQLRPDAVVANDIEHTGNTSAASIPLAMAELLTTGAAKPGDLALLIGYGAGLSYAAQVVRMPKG

Escherichia coli [9] = experiment: Inhibition of purified Escherichia coli FabH at 1 uM by trichloroacetic acid precipitation assay relative to control
How it was run: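 Purified ecFabH (100 nM monomer) was preincubated 15 min at room temperature with 1 µM compound in 50 mM sodium phosphate pH 7.4, without CoA. It was then added to [1-14C]acetyl-CoA (40 µM) and malonyl-ACP (10 µM), made with S. glaucescens FabD/ACP. 3-Ketoacyl-ACP was measured by TCA precipitation, as % inhibition versus a no-inhibitor control, in duplicate.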

Bacillus anthracis [10] = experiment: Antibacterial activity against Bacillus anthracis assessed as inhibition zone diameter at 20 ug after 24 hrs by Kirby-Bauer test; type: functional; conditions: read-out: IZ

| SMILES | MIC (Staphylococcus aureus [1]) [µg/mL] | MIC (Staphylococcus aureus [2]) [µg/mL] | zone of inhibition at 20 µg/disc (Staphylococcus aureus [4]) [mm] | MIC (Bacillus anthracis [5]) [µg/mL] | further results |
| --- | --- | --- | --- | --- | --- |
| CSSc1ccc([N+](=O)[O-])cc1 | 16 (≈ 79.5 µM) | 32 (≈ 159 µM) | 35 | 1 (≈ 4.97 µM) | MIC (Escherichia coli [3]): 16 µg/mL (≈ 79.5 µM); inhibition (Escherichia coli [6]): 94% |
| CSSCCNC(=O)CCNC(=O)[C@@H](O)C(C)(C)COP(=O)(O)OP(=O)(O)OC[C@H]1O[C@@H](n2cnc3c(N)ncnc32)[C@H](O)[C@@H]1OP(=O)(O)O |  |  |  |  | IC50 [7]: 57 µM |
| CCCCCCCCCCOC(=O)SSCCO |  |  |  |  | Activity [8]: Active |
| CCCSSc1ccc([N+](=O)[O-])cc1 | 16 (≈ 69.8 µM) | 16 (≈ 69.8 µM) | 43 | 1 (≈ 4.36 µM) | MIC (Escherichia coli [3]): 64 µg/mL (≈ 279 µM); inhibition (Escherichia coli [6]): 91% |
| CC(C)SSc1cccc([N+](=O)[O-])c1 | < 0.125 | 16 (≈ 69.8 µM) |  | 1 (≈ 4.36 µM) |  |
| CC1(C)S[C@@H]2[C@H](NC(=O)Cc3ccccc3)C(=O)N2[C@H]1C(=O)O [PENICILLIN G] | 0.03 (≈ 0.0897 µM) | 64 (≈ 191 µM) | 33 |  |  |
| CSSc1ccccc1CO |  |  | 14 |  |  |
| CO[C@H]1C(=O)N(SC)[C@H]1c1ccccc1Cl |  |  |  |  | inhibition (Escherichia coli [9]): 89% |
| CSSCc1ccc([N+](=O)[O-])cc1 |  |  |  | 32 (≈ 149 µM) | Activity (Staphylococcus aureus [1]): Active |
| CSSc1ccccn1 |  |  | 23 |  |  |
| CSSc1ccc(C)c(C)c1 |  |  | 10 |  |  |
| CCSSc1ccccc1[N+](=O)[O-] | 16 (≈ 74.3 µM) | 32 (≈ 149 µM) | 40 | 16 (≈ 74.3 µM) | zone of inhibition at 20 µg/disc (Bacillus anthracis [10]): 35 mm |
| CCSSc1cccc([N+](=O)[O-])c1 | 8 (≈ 37.2 µM) | 64 (≈ 297 µM) | 45 | 8 (≈ 37.2 µM) | zone of inhibition at 20 µg/disc (Bacillus anthracis [10]): 40 mm |
| CC(C)SSc1ccccc1[N+](=O)[O-] | 16 (≈ 69.8 µM) | 32 (≈ 140 µM) | 31 | 32 (≈ 140 µM) | zone of inhibition at 20 µg/disc (Bacillus anthracis [10]): 27 mm |
| CSSCCc1ccc([N+](=O)[O-])cc1 |  |  |  | 64 (≈ 279 µM) | Activity (Staphylococcus aureus [1]): Active |
| CSSc1ccccc1[N+](=O)[O-] | 16 (≈ 79.5 µM) | 32 (≈ 159 µM) | 37 | 16 (≈ 79.5 µM) | zone of inhibition at 20 µg/disc (Bacillus anthracis [10]): 31 mm |

| SMILES | MIC (Staphylococcus aureus [1]) [µg/mL] | MIC (Staphylococcus aureus [2]) [µg/mL] | zone of inhibition at 20 µg/disc (Staphylococcus aureus [4]) [mm] | MIC (Bacillus anthracis [5]) [µg/mL] | further results |
| --- | --- | --- | --- | --- | --- |
| CN[C@H](CC(C)C)C(=O)N[C@H]1C(=O)N[C@@H](CC(N)=O)C(=O)N[C@H]2C(=O)N[C@H]3C(=O)N[C@H](C(=O)N[C@H](C(=O)O)c4cc(O)cc(O)c4-c4cc3ccc4O)[C@H](O)c3ccc(c(Cl)c3)Oc3cc2cc(c3O[C@@H]2O[C@H](CO)[C@@H](O)[C@H](O)[C@H]2O[C@H]2C[C@](C)(N)[C@H](O)[C@H](C)O2)Oc2ccc(cc2Cl)[C@H]1O [VANCOMYCIN] | 0.25 (≈ 0.173 µM) |  | 27 |  |  |
| CC(C)SSc1ccc([N+](=O)[O-])cc1 | < 0.125 | < 0.125 |  | 0.125 (≈ 0.545 µM) | MIC (Escherichia coli [3]): 96 µg/mL (≈ 419 µM); inhibition (Escherichia coli [6]): 98.5% |
| CSSc1cccc([N+](=O)[O-])c1 | 16 (≈ 79.5 µM) | 64 (≈ 318 µM) | 36 | 8 (≈ 39.7 µM) | zone of inhibition at 20 µg/disc (Bacillus anthracis [10]): 43 mm |
| CCC(C)SSc1ccccc1[N+](=O)[O-] (configuration not stated) | 32 (≈ 131 µM) | 32 (≈ 131 µM) | 24 | 32 (≈ 131 µM) | zone of inhibition at 20 µg/disc (Bacillus anthracis [10]): 23 mm |
| CSSc1ccc(NC(C)=O)cc1 |  |  | 20 |  |  |
| CCOc1cccc(SSC)c1 |  |  | 9 |  |  |
| CCC(C)SN1C(=O)[C@H](OC)[C@@H]1c1ccccc1Cl (some centres not stated) |  |  |  |  | inhibition (Escherichia coli [9]): 30% |
| CCC(C)SSc1cccc([N+](=O)[O-])c1 (configuration not stated) | 8 (≈ 32.9 µM) | 32 (≈ 131 µM) | 45 | 8 (≈ 32.9 µM) | zone of inhibition at 20 µg/disc (Bacillus anthracis [10]): 41 mm |
| O=C(O)c1cc([N+](=O)[O-])ccc1SSc1ccc([N+](=O)[O-])cc1C(=O)O |  |  |  |  | Activity (Staphylococcus aureus [1]): inactive |
| CSSc1ccc(N)cc1 |  |  | 0 |  |  |
| CSSc1ccc(F)c(F)c1 |  |  | 11 |  |  |
| CCC(C)SSc1ccc([N+](=O)[O-])cc1 (configuration not stated) | 0.8 (≈ 3.29 µM) | 1 (≈ 4.11 µM) |  | 0.5 (≈ 2.05 µM) | MIC (Escherichia coli [3]): 128 µg/mL (≈ 526 µM); inhibition (Escherichia coli [6]): 96% |
| CCCCSSc1ccc([N+](=O)[O-])cc1 | 1 (≈ 4.11 µM) | 32 (≈ 131 µM) |  | 1 (≈ 4.11 µM) | MIC (Escherichia coli [3]): 96 µg/mL (≈ 394 µM); inhibition (Escherichia coli [6]): 93% |
| CCSSc1ccc([N+](=O)[O-])cc1 | 1 (≈ 4.64 µM) | 16 (≈ 74.3 µM) |  | 0.25 (≈ 1.16 µM) | MIC (Escherichia coli [3]): 16 µg/mL (≈ 74.3 µM); inhibition (Escherichia coli [6]): 98% |
| CSc1ccc([N+](=O)[O-])cc1 |  |  |  |  | Activity (Staphylococcus aureus [1]): inactive |
